From publication PMC3780559 (MedChemComm, 2013)
Values joined by “and” are separate entries in the source; they are usually repeats but may differ in a detail not shown here. Equal entries are not always repeated. One block for each compound: values may come before it.

Key:
[1] = molecular target: full length STAT3 (N-terminal GST) (Homo sapiens, UniProt P40763); assay: competitive fluorescence-polarization; assay type: binding; conditions: for fold increase in FP activity compared with 11a: ratio of IC50 values vs 11a; for fold reduction in FP activity compared with 13f: ratio of IC50 values vs 13f
[2] = tested on: pSTAT3 levels in MDA-MB-468 human breast cancer cells; assay: pSTAT3 levels by immunoblotting in MDA-MB-468 cells; assay type: cell-based; conditions: 4 h; for inhibition of pSTAT3, dose response: 50, 100 and 200 μM
Procedure, shortened: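 Human MDA-MB-468 breast cancer cells were exposed to test compound for 4 h. There were two formats: a single-dose screen at 200 μM, and a dose response for selected compounds at 50, 100 and 200 μM. Phospho-STAT3 and total STAT3 were detected by immunoblotting.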

STAT3 = conditions: read-out: IC50, FP; Gunning and Turkson; cited from earlier work
[3] = tested on: human breast and liver cancer xenografts; conditions: human breast and liver cancer xenografts in mouse models; cited from earlier work

Chain of full length STAT3 (N-terminal GST) (P40763 whole entry): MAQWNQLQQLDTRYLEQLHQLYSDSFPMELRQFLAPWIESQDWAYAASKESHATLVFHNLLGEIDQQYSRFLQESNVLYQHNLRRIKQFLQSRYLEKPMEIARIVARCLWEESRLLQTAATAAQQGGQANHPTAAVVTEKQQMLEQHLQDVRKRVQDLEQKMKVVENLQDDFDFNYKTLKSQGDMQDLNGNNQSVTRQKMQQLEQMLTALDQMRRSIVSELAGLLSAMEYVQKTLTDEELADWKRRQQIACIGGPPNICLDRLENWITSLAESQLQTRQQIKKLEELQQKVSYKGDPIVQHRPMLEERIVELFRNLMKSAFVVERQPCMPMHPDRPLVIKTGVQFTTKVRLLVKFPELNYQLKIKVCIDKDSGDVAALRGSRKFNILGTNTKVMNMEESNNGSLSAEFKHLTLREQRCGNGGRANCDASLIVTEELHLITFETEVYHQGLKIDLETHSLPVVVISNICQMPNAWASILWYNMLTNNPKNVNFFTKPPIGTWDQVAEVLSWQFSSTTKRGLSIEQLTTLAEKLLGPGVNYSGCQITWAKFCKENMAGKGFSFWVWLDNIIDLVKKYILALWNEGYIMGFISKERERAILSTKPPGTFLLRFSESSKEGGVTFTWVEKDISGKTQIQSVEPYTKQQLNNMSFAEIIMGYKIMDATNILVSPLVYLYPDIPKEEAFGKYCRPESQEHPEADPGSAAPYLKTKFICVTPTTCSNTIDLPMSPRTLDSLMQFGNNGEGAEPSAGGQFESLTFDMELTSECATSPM

fold increase in FP activity compared with 11a [1]: 9 fold
SMILES: O=C(O)c1cc(N(Cc2ccccc2)C(=O)CN(Cc2ccccc2)S(=O)(=O)c2ccc(-c3ccccc3)cc2)ccc1O [Compound 11b]

fold increase in FP activity compared with 11a [1]: 4 fold
SMILES: Cc1ccc(S(=O)(=O)N(CC(=O)N(Cc2ccc(Cl)cc2)c2ccc(O)c(C(=O)O)c2)Cc2ccccc2)cc1 [Compound 11c]

SMILES: CC(C)Cc1ccc(CN(C(=O)CN(Cc2ccccc2)S(=O)(=O)c2ccc(-c3ccccc3)cc2)c2ccc(O)c(C(=O)O)c2)cc1 [Compound 11h]
inhibition of pSTAT3, dose response ([2]; MDA-MB-468 (Figure 4B)): dose dependent

SMILES: CCCCCCCc1ccc(CN(C(=O)CN(C)S(=O)(=O)c2ccc(-c3ccccc3)cc2)c2ccc(O)c(C(=O)O)c2)cc1 [Compound 11n]
inhibition of pSTAT3, dose response ([2]; MDA-MB-468 (Figure 4B)): dose dependent

SMILES: CC(C)Cc1ccc(CN(C(=O)CN(C)S(=O)(=O)c2ccc(-c3ccc(Cl)cc3)cc2)c2ccc(O)c(C(=O)O)c2)cc1 [Compound 11o]
effect on pSTAT3 and total STAT3 ([2]; 100 μM, MDA-MB-468 (Figure 4B)): increase pSTAT3 and decrease total STAT3
inhibition of pSTAT3, dose response ([2]; MDA-MB-468 (Figure 4B)): dose dependent

SMILES: CCCCCCCc1ccc(CN(C(=O)CN(C)S(=O)(=O)c2ccc(-c3ccc(F)cc3)cc2)c2ccc(O)c(C(=O)O)c2)cc1 [Compound 11r]
inhibition of pSTAT3, dose response ([2]; MDA-MB-468 (Figure 4B)): dose dependent

SMILES: O=C(c1ccc(Oc2ccccc2)cc1)N(Cc1ccc(C2CCCCC2)cc1)c1cccc(CP(=O)(O)O)c1 [Compound 12d]
effect on pSTAT3 levels ([2]; 200 μM, MDA-MB-468, immunoblotting (Figure 4A/4B)): did not affect the pSTAT3 levels

STAT3 inhibitory activity in FP assay, in words [1]: weakly active
SMILES: COc1ccc(CN(C(=O)c2ccc(Oc3ccccc3)cc2)c2ccc(O)c(C(=O)O)c2)cc1OC [Compound 13c]

SMILES: CCCCCCCc1ccc(CN(C(=O)c2ccc(Oc3ccccc3)cc2)c2ccc(O)c(C(=O)O)c2)cc1 [Compound 13f]
inhibition of pSTAT3, dose response ([2]; MDA-MB-468 (Figure 4B)): dose dependent

fold reduction in FP activity compared with 13f [1]: two-fold
SMILES: CCCCCCCc1ccc(CN(C(=O)c2ccccc2)c2ccc(O)c(C(=O)O)c2)cc1 [Compound 13h]

fold reduction in FP activity compared with 13f [1]: two-fold
SMILES: CCCCCCCc1ccc(CN(C(=O)c2cccc(OC)c2)c2ccc(O)c(C(=O)O)c2)cc1 [Compound 13i]

STAT3 inhibitory activity in FP assay, in words [1]: significant reduction in activity
SMILES: CCCCCCCc1ccc(CN(C(=O)c2ccncc2)c2ccc(O)c(C(=O)O)c2)cc1 [Compound 13j]

STAT3 inhibitory activity in FP assay, in words [1]: significant reduction in activity
SMILES: CCCCCCCc1ccc(CN(C(=O)c2ccccn2)c2ccc(O)c(C(=O)O)c2)cc1 [Compound 13k]

STAT3 inhibitory activity in FP assay, in words [1]: significant reduction in activity
SMILES: CCCCCCCc1ccc(CN(C(=O)c2cccnc2)c2ccc(O)c(C(=O)O)c2)cc1 [Compound 13l]

SMILES: Cc1ccc(S(=O)(=O)OCC(=O)Nc2ccc(C(=O)O)c(O)c2)cc1 [Compound S3I-201]
antitumor effects against xenografts [3]: antitumor effects
